Data taken from ChEMBL document CHEMBL1240321, “Cyclostreptin binds covalently to microtubule pores and lumenal taxoid binding sites” (Nat Chem Biol, 2007).
pIC50, pKd: −log10 of the molar value. Active and inactive are the calls of the source. The calls are words filed in the database; no cut-off is given here.

Assays:
[1] = system: A2780; assay: Cytotoxicity against human A2780 cells at 5 uM; format: functional, cell-based
[2] = system: 1A9/ptx-22; assay: Cytotoxicity against human 1A9PTX22 cells at 5 uM; format: functional, cell-based
[3] = system: A2780-1A9; assay: Cytotoxicity against human A2780-1A9 cells at 5 uM; format: functional, cell-based
[4] = system: A549; assay: Cytotoxicity against human A549 cells at 5 uM; format: functional, cell-based
[5] = system: A2780 ADR; assay: Cytotoxicity against human A2780AD cells at 5 uM; format: functional, cell-based
[6] = system: 1A9/ptx-10; assay: Cytotoxicity against human 1A9PTX10 cells at 5 uM; format: functional, cell-based
[7] = Binding affinity to microtubule pretreated with cyclostreptin
In short: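 Glutaraldehyde-crosslinked microtubules (60 µM) were preincubated overnight at 22 °C with 66 µM cyclostreptin in GAB (3.4 M glycerol, 10 mM NaPi, 1 mM EGTA, 6 mM MgCl2, pH 6.7) plus 0.1 mM GTP, then dialyzed 5 h against the same buffer. Flutax-2 (50 nM) was titrated with these microtubules, and the association constant for Flutax-2 binding was calculated.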

[8] = Binding affinity to microtubule
[9] = Cytotoxicity against human 1A9PTX22 cells; format: functional, cell-based; conditions: 1A9/ptx-22
[10] = Cytotoxicity against human A2780AD cells; format: functional, cell-based; conditions: A2780 ADR
[11] = Cytotoxicity against human A2780-1A9 cells; format: functional, cell-based
[12] = system: PtK2; assay: Induction of microtubule bundle formation in potoroo PtK2 cells at 5 uM after 7 hrs by flow cytometry; format: cell-based; conditions: Potorous tridactylus
[13] = system: PtK2; assay: Induction of microtubule bundle formation in potoroo PtK2 cells at 10 uM treated for 7 hrs followed by compound washout measured after 48 hrs; conditions: Potorous tridactylus
[14] = Induction of micronucleation in potoroo PtK2 cells at 2 uM after 7 hrs by flow cytometry; format: functional, Potorous tridactylus
[15] = Induction of mitotic cell cycle arrest at G1/G0 phase in potoroo PtK2 cells 10 uM after 7 hrs by flow cytometry (Rvb= 60%); format: functional, Potorous tridactylus
[16] = system: A2780; assay: Induction of mitotic cell cycle arrest in human A2780 cells assessed as accumulation of cells at G2+M phase at 15 nM after 24 hrs by flow cytometry (Rvb= 20%); format: functional
[17] = system: A549; assay: Induction of mitotic cell cycle arrest in human A549 cells assessed as accumulation of cells at G1/G0 phase at 20 nM after 24 hrs by flow cytometry (Rvb= 39.2%); format: functional
[18] = system: A549; assay: Induction of mitotic cell cycle arrest in human A549 cells assessed as accumulation of cells at G2+M phase at 20 nM after 24 hrs by flow cytometry (Rvb= 19.6%); format: functional
[19] = system: PtK2; assay: Induction of micronucleation in potoroo PtK2 cells at 10 uM after 7 hrs by flow cytometry; conditions: Potorous tridactylus
[20] = Induction of micronucleation in potoroo PtK2 cells at 10 uM after 7 hrs by flow cytometry; format: functional, Potorous tridactylus
[21] = system: A2780; assay: Induction of mitotic cell cycle arrest in human A2780 cells assessed as accumulation at S phase at 15 nM after 24 hrs by flow cytometry (Rvb= 17.5%); format: functional
[22] = Induction of micronucleation in potoroo PtK2 cells at 5 uM after 7 hrs by flow cytometry; format: functional, Potorous tridactylus
[23] = system: A2780; assay: Induction of mitotic cell cycle arrest in human A2780 cells assessed as accumulation of cells at G1/G0 phase at 15 nM after 24 hrs by flow cytometry (Rvb= 60%); format: functional
[24] = system: A549; assay: Induction of mitotic cell cycle arrest in human A549 cells assessed as accumulation of cells at SubG1 phase at 20 nM after 24 hrs by flow cytometry (Rvb= 25%); format: functional
[25] = Micronucleation in potoroo PtK2 cells at 10 uM treated for 7 hrs followed by compound washout measured after 48 hrs by flow cytometry; conditions: Potorous tridactylus
[26] = system: A2780; assay: Induction of mitotic cell cycle arrest in human A2780 cells assessed as accumulation of cells at SubG1 phase at 15 nM after 24 hrs by flow cytometry (Rvb= 2.5%); format: functional
[27] = Cytotoxicity against human 1A9PTX10 cells; format: functional, cell-based; conditions: 1A9/ptx-10
[28] = system: PtK2; assay: Induction of microtubule bundle formation in potoroo PtK2 cells at 2 uM after 7 hrs by flow cytometry; format: cell-based; conditions: Potorous tridactylus
[29] = system: PtK2; assay: Displacement of Flutax-2 from microtubule in potoroo PtK2 cells at 100 uM; conditions: Potorous tridactylus
[30] = Displacement of [3H]discodermolide from microtubule assessed as bound radioligand level at 20 uM treated before radioligand addition by competitive binding assay
[31] = Displacement of [3H]paclitaxel from microtubule assessed as bound radioligand level at 20 uM treated before radioligand addition by competitive binding assay
[32] = Displacement of [3H]epothilone B from microtubule assessed as bound radioligand level at 20 uM treated after radioligand addition by competitive binding assay
[33] = Displacement of [3H]discodermolide from microtubule assessed as bound radioligand level at 20 uM treated after radioligand addition by competitive binding assay
[34] = Displacement of [3H]paclitaxel from microtubule assessed as bound radioligand level at 20 uM treated after radioligand addition by competitive binding assay
[35] = Displacement of [3H]epothilone B from microtubule assessed as bound radioligand level at 20 uM treated before radioligand addition by competitive binding assay
[36] = system: A2780; assay: Cytotoxicity against human A2780 cells; format: functional, cell-based
[37] = system: A549; assay: Cytotoxicity against human A549 cells; format: functional, cell-based
[38] = Induction of mitotic cell cycle arrest in human A2780AD cells assessed as accumulation at S phase at 5 uM after 24 hrs by flow cytometry (Rvb= 16.2%); format: functional, A2780 ADR
[39] = Induction of mitotic cell cycle arrest in human A2780AD cells assessed as accumulation of cells at G2+M phase at 5 uM after 24 hrs by flow cytometry (Rvb= 20.5%); format: functional, A2780 ADR
[40] = system: A2780; assay: Induction of mitotic cell cycle arrest in human A2780 cells assessed as accumulation at S phase at 5 uM after 24 hrs by flow cytometry (Rvb= 17.5%); format: functional
[41] = system: A2780; assay: Induction of mitotic cell cycle arrest in human A2780 cells assessed as accumulation of cells at G1/G0 phase at 5 uM after 24 hrs by flow cytometry (Rvb= 60%); format: functional
[42] = Induction of mitotic cell cycle arrest in human A2780AD cells assessed as accumulation of cells at SubG1 phase at 5 uM after 24 hrs by flow cytometry (Rvb= 4.1%); format: functional, A2780 ADR
[43] = Induction of mitotic cell cycle arrest in human A2780AD cells assessed as accumulation of cells at G1/G0 phase at 5 uM after 24 hrs by flow cytometry (Rvb= 59.2%); format: functional, A2780 ADR
[44] = system: A2780; assay: Induction of mitotic cell cycle arrest in human A2780 cells assessed as accumulation of cells at G2+M phase at 5 uM after 24 hrs by flow cytometry (Rvb= 20%); format: functional
[45] = system: A2780; assay: Induction of mitotic cell cycle arrest in human A2780 cells assessed as accumulation of cells at SubG1 phase at 5 uM after 24 hrs by flow cytometry (Rvb= 2.5%); format: functional

Q: With `CC1=C[C@H]2[C@@H](O)[C@H](C)[C@@H](O)[C@@H]2[C@H]2[C@H]3[C@@H](C[C@@H]12)[C@@]1(C)CC[C@H]2OC(=O)[C@]34O[C@@]4(O1)[C@@H]2C` as the molecule, how does the Activity [1] read?
A: inactive

Q: What about the Activity [2] of the same molecule?
A: inactive

Q: And the Activity [3]?
A: inactive

Q: What about the Activity [4] of the same molecule?
A: inactive

Q: What about the Activity [5] of the same molecule?
A: inactive

Q: And the Activity [6]?
A: inactive

Q: For `CC(=O)O[C@H]1C(=O)[C@]2(C)[C@@H](OC(=O)[C@H](C)NC(=O)c3ccc(-c4c5cc(F)c(=O)cc-5oc5cc(O)c(F)cc45)c(C(=O)O)c3)C[C@H]3OC[C@@]3(OC(C)=O)[C@H]2[C@H](OC(=O)c2ccccc2)[C@]2(O)C[C@H](OC(=O)[C@H](O)[C@@H](NC(=O)c3ccccc3)c3ccccc3)C(C)=C1C2(C)C` [FLUTAX 2], which Activity [7] is on record?
A: inactive

Q: And the pKd [8]?
A: 7.85

Q: Which results are given for `CC(=O)O[C@H]1C(=O)[C@@]2(C)[C@H]([C@H](OC(=O)c3ccccc3)[C@]3(O)C[C@H](OC(=O)[C@H](O)[C@@H](NC(=O)c4ccccc4)c4ccccc4)C(C)=C1C3(C)C)[C@]1(OC(C)=O)CO[C@@H]1C[C@@H]2O` [PACLITAXEL]?
A: pIC50 [9]: 7.72; pIC50 [10]: 6.05; pIC50 [11]: 8.96; Activity [12]: 4%; Activity [13]: Active; Activity [14]: 4%; Activity [15]: 50%; Activity [16]: 70.8%; Activity [17]: 8.4%; Activity [18]: 8.85%; Activity [19]: 4%; Activity [20]: 4%; Activity [21]: 7%; Activity [22]: 4%; Activity [23]: 6.5%; Activity [24]: 36.9%; Activity at 10 µM [25]: 40%; Activity [26]: 15.7%; pKd [8]: 7.15; pIC50 [27]: 7.52; Activity [28]: 4%; Activity [29]: Active

Q: With `C/C(=C\c1csc(C)n1)[C@@H]1C[C@@H]2O[C@]2(C)CCC[C@H](C)[C@H](O)[C@@H](C)C(=O)C(C)(C)[C@@H](O)CC(=O)O1` [PATUPILONE] as the molecule, how does the Activity [30] read?
A: 79%

Q: What about the Activity [31] of the same molecule?
A: 33%

Q: And the Activity [32]?
A: 9%

Q: What about the Activity [33] of the same molecule?
A: 76%

Q: What about the Activity [34] of the same molecule?
A: 31%

Q: What about the pKd [8] of the same molecule?
A: 8.89

Q: And the Activity [35]?
A: 9%

Q: What does the source list for `C=C/C=C\[C@H](C)[C@H](OC(N)=O)[C@@H](C)[C@H](O)[C@@H](C)C/C(C)=C\[C@H](C)[C@@H](O)[C@@H](C)/C=C\[C@@H](O)C[C@@H]1OC(=O)[C@H](C)[C@@H](O)[C@H]1C` [DISERMOLIDE]?
A: Activity [30]: 31%; Activity [33]: 27%; pKd [8]: 9.74

Q: With `CC(=O)O[C@@]12CO[C@@H]1C[C@H](O)[C@@]1(C)C(=O)[C@H](O)C3=C(C)[C@@H](OC(=O)[C@H](O)[C@@H](NC(=O)OC(C)(C)C)c4ccccc4)C[C@@](O)([C@@H](OC(=O)c4ccccc4)[C@H]21)C3(C)C` [DOCETAXEL] as the molecule, how does the pIC50 [10] read?
A: 6.55

Q: What about the pIC50 [11] of the same molecule?
A: 9.22

Q: What about the pIC50 [36] of the same molecule?
A: 9.30

Q: What about the pIC50 [37] of the same molecule?
A: 8.14

Q: With `CC1=C[C@H]2[C@@H](O)[C@H](C)[C@@H](O)[C@@H]2[C@H]2[C@@H]3[C@H]4C(=O)O[C@@H]5CC[C@@](C)(O[C@@H]4[C@@H]5C)[C@@H]3C[C@@H]12` as the molecule, how does the Activity [1] read?
A: inactive

Q: And the Activity [38]?
A: 19.6%

Q: What about the Activity [2] of the same molecule?
A: inactive

Q: What about the Activity [3] of the same molecule?
A: inactive

Q: And the Activity [39]?
A: 21.5%

Q: What about the Activity [40] of the same molecule?
A: 22.5%

Q: And the Activity [41]?
A: 58.7%

Q: And the Activity [4]?
A: inactive

Q: And the Activity [42]?
A: 2%

Q: What about the Activity [5] of the same molecule?
A: inactive

Q: What about the Activity [43] of the same molecule?
A: 56.9%

Q: And the Activity [44]?
A: 16%

Q: What about the Activity [6] of the same molecule?
A: inactive

Q: And the Activity [45]?
A: 2.8%

Q: For `C/C(=C\c1csc(C)n1)[C@@H]1C[C@@H]2O[C@@H]2CCC[C@H](C)[C@H](O)[C@@H](C)C(=O)C(C)(C)[C@@H](O)CC(=O)O1` [EPOTHILONE A], which Activity [30] is on record?
A: 96%

Q: What about the Activity [31] of the same molecule?
A: 49%

Q: What about the Activity [32] of the same molecule?
A: 49%

Q: And the Activity [33]?
A: 95%

Q: What about the Activity [34] of the same molecule?
A: 46%

Q: What about the pKd [8] of the same molecule?
A: 7.55

Q: And the Activity [35]?
A: 49%
